Laboratory results as given in ChEMBL document CHEMBL3870319, “Synthesis and biological evaluation of rhein amides as inhibitors of osteoclast differentiation and bone resorption” (Eur J Med Chem, 2016).
Calls of active or inactive are those of the source. The rule behind the calls is not given here.

Key:
[1] = Cytotoxicity against C57/BL6 mouse primary BMDM assessed as cell viability at 5 uM after 2 days in presence of M-CSF by MTT assay relative to control; type: toxicity; details: primary bone marrow-derived macrophages (BMDM), read-out: Activity
Procedure, shortened: (§1)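 Primary BMMs were obtained by flushing femur and tibia marrow of 4-week-old male C57BL/6 mice, culturing it overnight, then expanding the non-adherent cells with 30 ng/mL M-CSF to 90% confluence. They were seeded at 3×10^3 cells/well in full α-MEM with 30 ng/mL M-CSF. Next day, compound was added in triplicate for two days. MTT (5 mg/mL) was added for 2 h at 37°C, crystals were dissolved in DMSO, and OD was read at 570 nm. Viability is relative to untreated control (100%).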

[2] = (§2) Inhibition of RANKL/M-CSF-induced osteoclastogenesis in C57/BL6 mouse primary BMDM assessed as reduction in TRAP activity using pNPP as substrate after 2 days by colorimetric assay; type: functional
Procedure, shortened: (§3)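 BMMs at 3×10^3 cells/well exposed to 30 ng/mL M-CSF plus 50 ng/mL RANKL with compound in triplicate for two days. PBS-washed cells lysed 15 min at 37°C; lysate incubated 45 min with p-NPP in presence of disodium tartrate, stopped with NaOH, OD read at 405 nm, normalized to BCA protein; inhibition relative to control.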

[3] = Induction of C57/BL6 mouse primary BMDM proliferation assessed at 5 uM after 2 days by MTT assay relative to control; details: 48 h
Procedure, shortened: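 BMMs from femur/tibia marrow of 4-week-old male C57BL/6 mice, expanded in α-MEM/10% FBS with 30 ng/mL M-CSF. Seeded at 3×10^3 cells/well, treated next day in triplicate for two days with M-CSF present. MTT (5 mg/mL stock) for 2 h at 37°C, crystals dissolved in DMSO, OD 570 nm; viability relative to untreated control.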

BMDM [4] = assay: as §2; type: functional; procedure, shortened: as §3
Mus musculus [5] = organism: Mus musculus; assay: Cytotoxicity against C57/BL6 mouse primary BMDM assessed as cell viability at 7.5 uM after 2 days in presence of M-CSF by MTT assay; type: toxicity; details: 48 h; procedure, shortened: as §1
BMDM [6] = assay: Inhibition of RANKL/M-CSF-induced osteoclastogenesis in C57/BL6 mouse primary BMDM assessed reduction in TRAP-positive multinucleated cells at 5 uM after 5 days; type: functional
Procedure, shortened: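 Mouse C57BL/6 BMMs were adhered overnight in M-CSF medium, then cultured with 30 ng/mL M-CSF plus 50 ng/mL RANKL and compound for five days, with medium changed every two days. Cells were TRAP-stained with a leukocyte acid phosphatase kit, and TRAP-positive cells with ≥3 nuclei were counted as osteoclasts. Counts are expressed as percent of control, from at least three experiments.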

BMDM [7] = assay: Inhibition of RANKL/M-CSF-induced bone resorption of osteoclast in C57/BL6 mouse primary BMDM cultured on bovine femur bone slices assessed as reduction in bone resorption area at 5 uM after 5 days by toluidine blue staining based microscopy; type: functional
Procedure, shortened: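 BMMs seeded on bovine femur bone slices; next day induced with 30 ng/mL M-CSF plus 50 ng/mL RANKL with compound for five days, medium changed every two days. Cells fixed in 2.5% glutaraldehyde, slices stained with 0.5% toluidine blue, imaged at 200×; pit area from three random fields per slice, expressed as % of control.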

Mus musculus [8] = organism: Mus musculus; assay: Inhibition of RANK/RANKL/NFATc1 signalling pathway in M-CSF-stimulated C57/BL6 mouse primary BMDM assessed as reduction in NFATc1 mRNA level at 5 uM by qRT-PCR analysis
Procedure, shortened: (§4)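 BMMs treated with M-CSF and/or RANKL alone or with 5 µM compound; mRNA for NFATc1, c-fos, TRAP, MMP-9 and cathepsin K measured by SYBR Green qRT-PCR, normalized to β-actin, expressed as fold change versus control cells; mean ± S.D. of triplicate measurements per cDNA sample.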

Mus musculus [9] = organism: Mus musculus; assay: Inhibition of RANK/RANKL/NFATc1 signalling pathway in M-CSF-stimulated C57/BL6 mouse primary BMDM assessed as reduction in c-FOS mRNA level at 5 uM by qRT-PCR analysis; procedure, shortened: as §4
Mus musculus [10] = organism: Mus musculus; assay: Inhibition of RANK/RANKL/NFATc1 signalling pathway in M-CSF-stimulated C57/BL6 mouse primary BMDM assessed as reduction in TRAP mRNA level at 5 uM by qRT-PCR analysis; procedure, shortened: as §4
Mus musculus [11] = organism: Mus musculus; assay: Inhibition of RANK/RANKL/NFATc1 signalling pathway in M-CSF-stimulated C57/BL6 mouse primary BMDM assessed as reduction in MMP9 mRNA level at 5 uM by qRT-PCR analysis; procedure, shortened: as §4
Mus musculus [12] = organism: Mus musculus; assay: Inhibition of RANK/RANKL/NFATc1 signalling pathway in M-CSF-stimulated C57/BL6 mouse primary BMDM assessed as reduction in cathepsin K mRNA level at 5 uM by qRT-PCR analysis; procedure, shortened: as §4
Mus musculus [13] = organism: Mus musculus; assay: Cytotoxicity against mouse MC3T3-E1 cells assessed as reduction in cell viability at 5 uM after 2 days in presence of M-CSF by MTT assay; type: toxicity, cell-based; details: mc3t3-e1, 48 h
Procedure, shortened: (§5)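 MTT viability in MC3T3-E1 preosteoblasts (ATCC) or C57BL/6-derived mouse MSCs grown in α-MEM with 10% FBS and penicillin/streptomycin at 37°C, 5% CO2. Compound at indicated concentrations for 2 days, then MTT read. Viability expressed relative to control, mean ± SD of triplicates.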

Mus musculus [14] = organism: Mus musculus; assay: Cytotoxicity against C57/BL6 mouse MSC assessed as reduction in cell viability at 5 uM after 2 days in presence of M-CSF by MTT assay; type: toxicity; details: 48 h; procedure, shortened: as §5

Row | Compound | viability at 48 h, 5 µM [1] | inhibition (INH) [2] | other results
1 | O=C(O)c1cc(O)c2c(c1)C(=O)c1cccc(O)c1C2=O [RHEIN] | 97% | 47% | Activity [3]: Non-Toxic
2 | O=C(Nc1ccc(C(F)(F)F)cc1Cl)c1cc(O)c2c(c1)C(=O)c1cccc(O)c1C2=O | 17% | – | –
3 | CC(=O)Oc1cccc2c1C(=O)c1c(OC(C)=O)cc(C(=O)Nc3ccc(C)c(Cl)c3)cc1C2=O | 75% | 0% | –
4 | CC(=O)Oc1cccc2c1C(=O)c1c(OC(C)=O)cc(C(=O)Nc3cc(C(F)(F)F)ccn3)cc1C2=O | 37% | – | –
5 | O=C(NCCN1CCOCC1)c1cc(O)c2c(c1)C(=O)c1cccc(O)c1C2=O | 15% | – | –
6 | CC(=O)Oc1cccc2c1C(=O)c1c(OC(C)=O)cc(C(=O)Nc3ccccc3)cc1C2=O | 28% | – | –
7 | O=C(Nc1ccc(C(F)(F)F)cn1)c1cc(O)c2c(c1)C(=O)c1cccc(O)c1C2=O | 49% | – | –
8 | CN1CCN(C(=O)c2cc(O)c3c(c2)C(=O)c2cccc(O)c2C3=O)CC1 | 122% | 0% | –
9 | O=C1c2cccc(O)c2C(=O)c2c(O)cc(C(=O)N3CCC(N4CCOCC4)CC3)cc21 | 92% | 98% | inhibition (BMDM [4]): Dose-dependent effect; Activity (Mus musculus [5]): Non-Toxic; inhibition (BMDM [6]): Active; inhibition (BMDM [7]): Active; inhibition (Mus musculus [8]): Active; inhibition (Mus musculus [9]): Active; inhibition (Mus musculus [10]): Active; inhibition (Mus musculus [11]): Active; inhibition (Mus musculus [12]): Active; Activity (Mus musculus [13]): Non-Toxic; Activity (Mus musculus [14]): Non-Toxic
10 | Cc1ccc(NC(=O)c2cc(O)c3c(c2)C(=O)c2cccc(O)c2C3=O)cc1 | 62% | – | –
11 | CC(=O)Oc1cccc2c1C(=O)c1c(OC(C)=O)cc(C(=O)Nc3ccc(C(F)(F)F)cc3Cl)cc1C2=O | 17% | – | –
12 | O=C1c2cccc(O)c2C(=O)c2c(O)cc(C(=O)N3CCC(CO)CC3)cc21 | 79% | 85% | –
13 | CC(=O)Oc1cccc2c1C(=O)c1c(OC(C)=O)cc(C(=O)Nc3ccc(C(F)(F)F)cc3)cc1C2=O | 51% | – | –
14 | Cc1cc(O)c2c(c1)C(=O)c1cc(O)cc(O)c1C2=O [EMODIN] | 109% | 45% | inhibition (BMDM [6]): Active; Activity [3]: Non-Toxic
15 | O=C(Nc1ccccc1)c1cc(O)c2c(c1)C(=O)c1cccc(O)c1C2=O | 53% | – | –
16 | CC(=O)Oc1cccc2c1C(=O)c1c(OC(C)=O)cc(C(=O)Nc3ccc(C)cc3)cc1C2=O | 28% | – | –
17 | CC(C)(O)C1CCN(C(=O)c2cc(O)c3c(c2)C(=O)c2cccc(O)c2C3=O)CC1 | 92% | 65% | –
18 | CCN1CCN(C(=O)c2cc(O)c3c(c2)C(=O)c2cccc(O)c2C3=O)CC1 | 24% | – | –
19 | CC(=O)Oc1cccc2c1C(=O)c1c(OC(C)=O)cc(C(=O)Nc3ccc(C(F)(F)F)cn3)cc1C2=O | 35% | – | –
20 | CC(=O)Oc1cccc2c1C(=O)c1c(OC(C)=O)cc(C(=O)N3CCC(C)CC3)cc1C2=O | 8% | – | –
21 | O=C(Nc1ccc(C(F)(F)F)cc1)c1cc(O)c2c(c1)C(=O)c1cccc(O)c1C2=O | 57% | – | –
22 | CC1CCN(C(=O)c2cc(O)c3c(c2)C(=O)c2cccc(O)c2C3=O)CC1 | 103% | 0% | –
